Assay results reported in ChEMBL document CHEMBL5360637, “Ravidomycin Analogs from Streptomyces sp. Exhibit Altered Antimicrobial and Cytotoxic Selectivity” (J Nat Prod, 2023).
Converted amounts (≈) assume the structure as drawn.

Columns and labels:
HCC1806 = assay: Cytotoxicity against human HCC1806 cells assessed as reduction in cell viability incubated for 72 hrs by Cell-titer glo assay; assay type: functional, cell-based; details: HCC1806, 72 h
Outline: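 HCC1806 cells were grown in DMEM with 10% FBS, penicillin/streptomycin and 1% GlutaMax, were mycoplasma-tested and kept ≤4 weeks. Cells were seeded at 2500 per well and treated after 24 h, with six wells per dose, against a 0.1% DMSO vehicle. CellTiter-Glo 2.0 luminescence was read at 72 h. IC50 came from a log(inhibitor) vs normalized response least-squares fit of % viability relative to DMSO.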

Pseudomonas aeruginosa = assay: Antibacterial activity against Pseudomonas aeruginosa PAO1 assessed as bacterial growth inhibition incubated for 24 hrs by microtiter plate reader analysis; assay type: functional
Outline: (§1)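 Broth microdilution in Mueller-Hinton broth (P. aeruginosa PAO1 is the mexAB-oprM strain). Overnight cultures were diluted 1:1000 and 200 μL was added to wells holding 2 μL of compound in DMSO. Plates were incubated 24 h at room temperature under room fluorescent light, then OD600 was read. MIC was taken as the lowest concentration keeping OD600 from rising above 0.1.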

Staphylococcus aureus = assay: Antibacterial activity against Staphylococcus aureus Newman assessed as bacterial growth inhibition incubated for 24 hrs by microtiter plate reader analysis; assay type: functional; outline: as §1
Candida albicans = assay: Antifungal activity against Candida albicans SC5314 assessed as bacterial growth inhibition incubated for 24 hrs by microtiter plate reader analysis; assay type: functional
Outline: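 C. albicans was grown in RPMI 1640 with 165 mM MOPS, pH 7.0. Overnight culture was diluted 1:1000 and 200 μL was added to wells holding 2 μL of compound in DMSO. Plates were incubated 24 h at room temperature under room fluorescent light, then OD600 was read. MIC was the lowest concentration preventing OD600 from exceeding 0.1.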

Row | MIC (Pseudomonas aeruginosa) [mg/L] | MIC (Staphylococcus aureus) [mg/L] | MIC (Candida albicans) [mg/L] | Compound | IC50 (HCC1806) [µM]
1 | 50 (≈ 93.2 µM) | 0.003 (≈ 0.00559 µM) | 6.3 (≈ 11.7 µM) | C=Cc1cc(OC)c2c(c1)c(=O)oc1c2cc(OC)c2c(O)ccc([C@@H]3O[C@H](C)[C@H](OC(C)=O)[C@H](O)[C@H]3O)c21 | 5.1
2 | 50 (≈ 104 µM) | 0.1 (≈ 0.209 µM) | 6.3 (≈ 13.2 µM) | C=Cc1cc(OC)c2c(c1)c(=O)oc1c2cc(OC)c2c(O)ccc([C@@H]3O[C@H](C)[C@H](O)C[C@H]3O)c21 | > 10
3 | > 13 | 0.1 (≈ 0.187 µM) | 13 (≈ 24.3 µM) | C=Cc1cc(OC)c2c(c1)c(=O)oc1c2cc(OC)c2c(O)ccc([C@@H]3O[C@H](C)[C@H](O)[C@H](NC(C)=O)[C@H]3O)c21 | > 10
4 | > 100 | 0.78 (≈ 1.49 µM) | 25 (≈ 47.7 µM) | CCc1cc(OC)c2c(c1)c(=O)oc1c2cc(OC)c2c(O)ccc([C@@H]3O[C@H](C)[C@H](O)[C@H](N(C)C)[C@H]3O)c21 | > 10
5 | 50 (≈ 88.4 µM) | 0.003 (≈ 0.0053 µM) | 6.3 (≈ 11.1 µM) | C=Cc1cc(OC)c2c(c1)c(=O)oc1c2cc(OC)c2c(O)ccc([C@@H]3O[C@H](C)[C@H](O)[C@H](N(C)C(=O)OC)[C@H]3O)c21 | 0.55
6 | > 13 | 13 (≈ 24.1 µM) | > 13 | COc1cc2c(oc(=O)c3cc([C@H](C)O)cc(OC)c32)c2c([C@@H]3O[C@H](C)[C@H](O)[C@H](N(C)C)[C@H]3O)ccc(O)c12 | > 10
7 | 50 (≈ 91 µM) | 0.006 (≈ 0.0109 µM) | 13 (≈ 23.7 µM) | C=Cc1cc(OC)c2c(c1)c(=O)oc1c2cc(OC)c2c(O)ccc([C@@H]3O[C@H](C)[C@H](O)[C@H](N(C)C(C)=O)[C@H]3O)c21 | 1.7
8 | > 13 | 0.39 (≈ 0.768 µM) | 13 (≈ 25.6 µM) | C=Cc1cc(O)c2c(c1)c(=O)oc1c2cc(OC)c2c(O)ccc([C@@H]3O[C@H](C)[C@H](O)[C@H](N(C)C)[C@H]3O)c21 | > 10
9 | > 100 | 1.6 (≈ 3.14 µM) | 100 (≈ 196 µM) | COc1cc2c(oc(=O)c3cc(C)cc(OC)c32)c2c([C@@H]3O[C@H](C)[C@H](O)[C@H](N(C)C)[C@H]3O)ccc(O)c12 | 3.6

The next lines start with the molecule.

Row | Compound | MIC (Pseudomonas aeruginosa) [mg/L] | MIC (Staphylococcus aureus) [mg/L] | MIC (Candida albicans) [mg/L] | IC50 (HCC1806) [µM]
10 | C=Cc1cc(OC)c2c(c1)c(=O)oc1c2cc(OC)c2c(O)ccc([C@@H]3O[C@H](C)[C@H](O)[C@H](O)[C@H]3OC(C)=O)c21 | > 100 | 0.049 (≈ 0.0913 µM) | > 25 | 0.87
11 | C=Cc1cc(OC)c2c(c1)c(=O)oc1c2cc(OC)c2c(O)ccc([C@@H]3O[C@H](C)[C@H](O)[C@H](OC(C)=O)[C@H]3O)c21 | > 100 | 0.006 (≈ 0.0112 µM) | 6.3 (≈ 11.7 µM) | 0.37
12 | C=Cc1cc(OC)c2c(c1)c(=O)oc1c2cc(OC)c2c(O)ccc([C@@H]3O[C@H](C)[C@H](O)[C@H](N(C)C)[C@H]3O)c21 | 3.1 (≈ 5.94 µM) | 0.006 (≈ 0.0115 µM) | 0.78 (≈ 1.5 µM) | 0.081
13 | C=Cc1cc(OC)c2c(c1)c(=O)oc1c2cc(OC)c2c(O)ccc([C@@H]3O[C@H](C)[C@H](O)[C@H](NC)[C@H]3O)c21 | 6.3 (≈ 12.4 µM) | 0.049 (≈ 0.0965 µM) | 0.78 (≈ 1.54 µM) | 0.053
14 | C=Cc1cc(OC)c2c(c1)c(=O)oc1c2cc(OC)c2c(O)ccc([C@@H]3O[C@H](C)[C@H](O)[C@H](NC(=O)OC)[C@H]3O)c21 | 25 (≈ 45.3 µM) | 0.012 (≈ 0.0218 µM) | 6.3 (≈ 11.4 µM) | 0.71
15 | C=Cc1cc(OC)c2c(c1)c(=O)oc1c2cc(OC)c2c(O)ccc([C@@H]3O[C@H](C)[C@H](O)[C@H](O)[C@H]3O)c21 | 3.1 (≈ 6.27 µM) | 0.006 (≈ 0.0121 µM) | 13 (≈ 26.3 µM) | 3.6
16 | C=Cc1cc(OC)c2c(c1)c(=O)oc1c2cc(OC)c2c(O)ccc([C@@H]3O[C@H](C)[C@H](OC(C)=O)[C@H](N(C)C)[C@H]3O)c21 | 13 (≈ 23.1 µM) | 0.39 (≈ 0.692 µM) | 0.39 (≈ 0.692 µM) | 0.042
